The values below come from ChEMBL document CHEMBL1129350, “Hypoxia-selective antitumor agents. 13. Effects of acridine substitution on the hypoxia-selective cytotoxicity and metabolic reduction of the bis-bioreductive agent nitracrine N-oxide” (J Med Chem, 1996).

SMILES strings stand for the structures.

One assay relates to Mus musculus. The assay can be described thus: Maximum tolerated ip dose for male C3H/HeN mice. It is filed as functional. The essentials: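 Compounds formulated in water, injected ip at 0.01 mL/g into male C3H/HeN mice (20–25 g); groups of six mice, dose increments of 1.33-fold, observed 28 days. MTD taken as highest dose causing no deaths or unacceptable morbidity.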
The subject of assay [1] is CHO-AA8. The assay is described as follows: Concentration needed to reduce cell survival to 10% of control values, using 1 hour exposure of plateau phase AA8 cells at 10e6 cells/ml. It is filed as functional, Cricetulus griseus. Put shortly: (§1)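 Plateau-phase AA8 cells at 10⁶/mL in magnetically stirred 10 mL suspensions in αMEM with 5% fetal calf serum, continuously gassed with 5% CO₂ in air or N₂. Cells and drug solutions were pre-equilibrated under the gas phase for 60 min before mixing, then exposed for 1 h. Clonogenic survival was read as plating efficiency. C10 is the concentration lowering plating efficiency to 10% of concurrent untreated controls. The air/N₂ ratio is C10(air)/C10(N₂).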

The subject of assay [2] is CHO-AA8. The assay is described as follows: Inhibitory activity against aerobic growth of AA8 cells. It is filed as functional, cell-based. The following applies: Cricetulus griseus. The essentials:
(§2)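 Growth inhibition: 200 log-phase AA8 or 300 UV4 cells were seeded per well. One day later they were exposed to drug for 18 h under aerobic conditions (5% CO₂) in αMEM with 5% fetal calf serum. Cell mass was measured as protein by methylene blue staining 72–78 h after drug removal. IC50 is the concentration reducing cell mass to 50% of the mean of eight controls on the same plate. HF is IC50(AA8)/IC50(UV4).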

Assay [3] in a line: Spheroid resistance factor which is defined as the ratio C10 (intact)/ C10 (dissociated) EMT6 cells. It is filed as functional. Put shortly:
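EMT6/Ak spheroids were grown in αMEM with 10% FBS in spinner flasks to about 1000–1400 μm diameter. For dissociated cells, spheroids were treated with pronase 0.5 mg/mL and DNAase I 1 mg/mL for 30 min at 37 °C, washed, then exposed to drug for 1 h. Intact spheroids were exposed at 1 spheroid/mL in stirred vials for 1 h before dissociation and plating. Both exposures used about 2 × 10⁵ cells/mL, 5% CO₂/20% O₂, 37 °C. C10 was interpolated from at least four concentrations per survival curve. SRF is C10(intact)/C10(dissociated). Results are mean ± SEM of independent experiments.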

Assay [4] is described as follows: Air/N2 ratio = C10(air)/C10(nitrogen). The essentials: as §1
Assay [5] can be described thus: Inhibitory activity against aerobic growth of UV4cells, Hypersensitivity factor is the ratio of IC50(AA8) to IC50(UV4). The assay is classed as functional. The essentials: as §2
Another assay concerns EMT6 (Mus musculus). The assay is described as follows: Concentration resulting in 10% survival in dissociated EMT6 spheroid cell suspension.

The term IC50 denotes the point on the concentration scale where inhibition reaches its midpoint. Higher therefore signals a need for much substance. `C[N+](C)([O-])CCCNc1c2ccccc2nc2cccc([N+](=O)[O-])c12` returned an MTD with Mus musculus of 15 µM/kg. Besides, the C10 with CHO-AA8 [1] was 61 µM; in the assay on EMT6 (Mus musculus), 1.9 µM. The molecule further yielded an IC50 with CHO-AA8 [2] of 2.7 µM. Besides, the Ratio is 7 in assay [3], 820 in assay [4] and 15 in assay [5].

The molecule `COc1cc(OC)c2nc3ccccc3c(NCCCN(C)C)c2c1[N+](=O)[O-]` registered an MTD in the assay with Mus musculus of 300 µM/kg. The molecule also returned a C10 with CHO-AA8 [1] of 500 µM. The molecule further showed a concentration for half-maximal inhibition (IC50) with CHO-AA8 [2] of 47 µM. Besides, the Ratio in assay [4] turned out to be 2.3; in assay [5], 1.3.

In the case of `COc1ccc2nc3ccccc3c(NCCC[N+](C)(C)[O-])c2c1[N+](=O)[O-]`, the MTD in the assay on Mus musculus was 300 µM/kg. Further, the C10 in the assay with CHO-AA8 [1] is over 300 µM. This molecule also came in with an IC50 in the assay on CHO-AA8 [2] of 84 µM.

In turn, `COc1ccc([N+](=O)[O-])c2c(NCCCN(C)C)c3ccccc3nc12` displayed an MTD in the assay on Mus musculus of 15 µM/kg. Moreover, the C10 stood at 16 µM in the assay with CHO-AA8 [1] and 1.7 µM with EMT6 (Mus musculus). Besides, the half-maximal inhibitory concentration (IC50) in the assay on CHO-AA8 [2] came out at 0.47 µM. Besides, the results for the Ratio in assay [3], in assay [4] and in assay [5] were 7.7, 11 and 14, respectively.

In the assay on Mus musculus, `Cc1cccc2c(NCCCN(C)C)c3c([N+](=O)[O-])ccc(C)c3nc12` came in with an MTD of 20 µM/kg. The molecule also yielded a C10 in the assay with CHO-AA8 [1] of 9.6 µM. Also, 0.19 µM corresponded to half-maximal inhibition in the assay on CHO-AA8 [2] (IC50). For the same molecule, the Ratio in assay [4] came out at 11; in assay [5] it was 22.

For the molecule `COc1ccc2nc3ccccc3c(NCCCN(C)C)c2c1[N+](=O)[O-]`, the C10 in the assay on CHO-AA8 [1] is over 60 µM. This molecule returned an IC50 in the assay on CHO-AA8 [2] of 2.9 µM. The Ratio in assay [5] is 4.6.

In the assay on Mus musculus, `Cc1cccc2c(NCCC[N+](C)(C)[O-])c3c([N+](=O)[O-])ccc(C)c3nc12` came in with an MTD of 15 µM/kg. This molecule also showed a C10 in the assay with CHO-AA8 [1] of 60 µM. Further, the IC50 in the assay on CHO-AA8 [2] was determined as 6.8 µM. Also, the Ratio in assay [4] is 54; in assay [5], 32.

As for `Cc1ccc([N+](=O)[O-])c2c(NCCCN(C)C)c3ccccc3nc12`, the MTD in the assay on Mus musculus is 0.2 µM/kg. In the assay on CHO-AA8 [1], this molecule showed a C10 of 1.5 µM. Besides, in the assay on CHO-AA8 [2], 0.053 µM corresponded to half-maximal inhibition (IC50). In addition, the Ratio in assay [4] turned out to be 6.9; in assay [5] it was 13.

In the assay with Mus musculus, `COc1cccc2c(NCCCN(C)C)c3c([N+](=O)[O-])ccc(OC)c3nc12` registered an MTD of 100 µM/kg. This molecule also had a C10 in the assay on CHO-AA8 [1] of 47 µM. In the assay with CHO-AA8 [2], this molecule returned an IC50 of 0.51 µM. The Ratio was 14 in assay [4] and 11 in assay [5].

`Cc1ccc([N+](=O)[O-])c2c(NCCC[N+](C)(C)[O-])c3ccccc3nc12` registered an MTD in the assay with Mus musculus of 15 µM/kg. This molecule gave a C10 in the assay on CHO-AA8 [1] of 47 µM. The molecule also registered an IC50 in the assay on CHO-AA8 [2] of 5.4 µM. For the same molecule, the Ratio in assay [4] came out at 150; in assay [5], 29.

In the assay on Mus musculus, `COc1cccc2c(NCCC[N+](C)(C)[O-])c3c([N+](=O)[O-])ccc(OC)c3nc12` displayed an MTD of 450 µM/kg. Further, the C10 in the assay with CHO-AA8 [1] was 59000 µM. In the assay with CHO-AA8 [2], this molecule showed an IC50 of 150 µM. Also, the results for the Ratio in assay [4] and in assay [5] were 2770 and 14, respectively.

In turn, `CN(C)CCCNc1c2ccccc2nc2cccc([N+](=O)[O-])c12` [NITRACRINE] had an MTD in the assay on Mus musculus of 0.3 µM/kg. Also, the C10 in the assay on CHO-AA8 [1] worked out at 0.4 µM; in the assay on EMT6 (Mus musculus), 0.11 µM. For the same molecule, the figures for the Ratio in assay [3], in assay [4] and in assay [5] were 10.7, 5.1 and 15, respectively.

`COc1cc(OC)c2nc3ccccc3c(NCCC[N+](C)(C)[O-])c2c1[N+](=O)[O-]`: in the assay with Mus musculus, the MTD was found to be 800 µM/kg. In addition, the C10 in the assay on CHO-AA8 [1] turned out to be 20000 µM. In addition, in the assay with CHO-AA8 [2], half-maximal inhibition (IC50) was put at 1960 µM. Also, the figures for the Ratio in assay [4] and in assay [5] were 1.2 and 0.9, respectively.

As for `COc1ccc([N+](=O)[O-])c2c(NCCC[N+](C)(C)[O-])c3ccccc3nc12`, in the assay on Mus musculus, the MTD is 100 µM/kg. For the same molecule, the C10 with CHO-AA8 [1] amounted to 15700 µM; with EMT6 (Mus musculus), 300 µM. Further, in the assay with CHO-AA8 [2], the IC50 came to 130 µM. Besides, the Ratio in assay [3] is 1.9; in assay [4], 1250; in assay [5], 43.
